These results are taken from article PMC7495496 (DNA repair, 2019).

Assay [1] deals with T1, xlKu80 vWA(S229A) (Xenopus laevis, UniProt Q6DDS9, C190S/DEL171-188/S229A).
T1 sequence (Q6DDS9 with tags, fused parts or gaps DEL171-188/C190S/S229A limits assumed): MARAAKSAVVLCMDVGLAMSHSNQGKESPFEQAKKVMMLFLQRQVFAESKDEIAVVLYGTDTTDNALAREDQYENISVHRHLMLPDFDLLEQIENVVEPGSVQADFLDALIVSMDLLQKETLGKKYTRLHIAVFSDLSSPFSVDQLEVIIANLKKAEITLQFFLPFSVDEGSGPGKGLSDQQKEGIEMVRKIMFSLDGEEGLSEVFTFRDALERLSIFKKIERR
As to the kind of experiment: 19F NMR binding study, xlKu80 vWA. The note with it: for binding affinity change resulting from S229A mutation: xlKu80 vWA(S229A) compared with unmodified xlKu80 vWA. The method in brief: (§1)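 Protein (0.2 mM; wild-type-derived or S229A vWA construct, His-tagged, expressed by autoinduction in E. coli BL21(DE3), Ni-NTA and gel filtration purified) titrated with XLF KBMX peptide carrying 4-fluoro-L-Phe at the penultimate position. Peptide stock held protease inhibitor cocktail. ¹⁹F spectra at 564.279 MHz, 25 °C. Internal standard 0.2 mM 4-fluorobenzamide (−34.9 ppm vs external TFA).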

Assay [2] deals with fluorescein-labeled human APLF KBM peptide (human). Put plainly: fluorescence polarisation. (In fluorescence polarisation assays a small probe gives low polarisation when free and higher when bound to something large.)
Assay [3] has the same target. Put plainly: fluorescence polarisation. The source holds these as a separate data set.
Assay [4] has as its target T2, xlKu80 vWA (Xenopus laevis, UniProt Q6DDS9, C190S/DEL171-188).
T2 sequence (Q6DDS9 with tags, fused parts or gaps DEL171-188/C190S limits assumed): T1 sequence (Q6DDS9 with tags, fused parts or gaps DEL171-188/C190S/S229A limits assumed) with A211S
Put plainly: 19F NMR binding study, xlKu80 vWA. The note with it: 0.2 mM xlKu80 vWA; peptide 0.2, 0.4 and 1.0 mM; 25 °C; 150 mM NaCl, 25 mM HEPES. The essentials: as §1

The target in assay [5] is T1, xlKu80 vWA(S229A). Put plainly: X-ray crystallography of xlKu80 vWA. Format: binding. The note with it: crystal of xlKu80 vWA(S229A)-KBMX^XLF, PDB: 6TYX, 1.90 Å.

Numbering of substitutions follows the chain as printed. “Also recorded” adds a separate entry of the source. Read-outs that look alike come from different tables or passages of the source. Square brackets hold non-standard residues; d marks the D form. Ends that are not written are not given here. Phe(4-F) = N[C@@H](Cc1ccc(F)cc1)C(=O)O

With “KPKKKAKGLF*M [fluorinated XLF KBMX peptide]”, the “19F NMR linewidth in the presence of vWA(S229A)” value in assay [1] (0.2 mM xlKu80 vWA(S229A), 1:1 ratio, 25 °C, 150 mM NaCl, 25 mM HEPES, 1 mM TCEP, 1 mM EDTA, 10 % D2O) worked out at 109 Hz. In addition, the “exchange between 19F resonances of bound and free peptide” value in assay [1] (19F NMR, 0.2 mM xlKu80 vWA(S229A) plus 0.2, 0.3, 0.4 mM peptide, 25 °C) was “slow exchange”.

For orientation: Kd means the constant that tells how readily two partners part at equilibrium. Read a low Kd as a tighter complex. Take “isolated Xenopus laevis Ku80 von Willebrand A-like domain (xlKu80 vWA) (domain or fragment)”: the results for the dissociation constant (Kd) in assay [2] and in assay [3] were 0.131 µM and 0.000131 µM, respectively.

Turning to “human Ku80 von Willebrand domain (hsKu80 vWA), 1–240 aa, F47Q/F88Q/L234Q/F237Y (from UniProt P13010 1-240) (domain or fragment)”, the Kd in assay [2] amounted to 0.162 µM; in assay [3] it was 0.000162 µM.

On to “KBMX^XLF peptide: KBMX peptide from XLF (KPKKKAKGL[Phe(4-F)]M; not fully specified; printed as KPKKKAKGLF*M)”, for which the “binding affinity change resulting from S229A mutation” value in assay [1] (19F NMR) is “increases dramatically; also recorded: dramatically increased affinity”; in assay [1] (19F NMR, listed as KBMX^XLF motif peptide), “capable of binding”. In addition, the “19F NMR binding to xlKu80 vWA” value in assay [4] is recorded as “negligible”. The “binding confirmed by X-ray crystallography” value in assay [5] is listed as “further confirmed by X-ray crystallography”.
